Data set [1] is described as follows: Displacement of [20-3H]-phorbol 12,13-dibutyrate (PDBU) from recombinant Protein kinase C alpha (C1a/C1b domain) in presence of phosphatidyl serine. Put shortly:
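Competition binding: displacement of bound [20-3H]phorbol 12,13-dibutyrate from recombinant PKCα isozyme with phosphatidylserine present. IC50 derived by fitting data to a theoretical noncooperative competitive inhibition curve; binding affinity reported as Ki.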

A short description of data set [2]: Partition coefficient (logP). It is filed as physicochemical. The following applies: octanol/water.

Turning to `O=C1CCCCCC/C=C2\CC(CO)(CO1)OC2=O` (stereo not given), the inhibitory constant (Ki) in data set [1] is 1800 nM. For the same compound, the logP in data set [2] was -0.08. On the same counts, the results for `CCCCCCCCCCCCC/C=C1\CC(CO)(COC(C)=O)OC1=O` (stereo not given) are 77.8 nM and 5.36. For the compound `CC(C)CC(C/C=C1/CC(CO)(COC(=O)C(C)(C)C)OC1=O)CC(C)C` (stereo not given), the Ki in data set [1] was found to be 2.9 nM. On to `O=C1CCCCCCCCCCCCCCCCCC/C=C2/CC(CO)(CO1)OC2=O` (stereo not given), for which the Ki in data set [1] came out at 10.3 nM. The logP in data set [2] was determined as 5.81. On the same counts, the results for `O=C1CCCCCCCCCCCCCC/C=C2/CC(CO)(CO1)OC2=O` (stereo not given) are 6.07 nM and 3.85.

Consider `CCCCCCCCCCCCCC(=O)OCC1(CO)CCC(=O)O1` (stereo not given), for which the Ki in data set [1] was 138 nM. The compound also displayed a logP in data set [2] of 4.53.

Turning to `CCCCCCCCCCCCC/C=C1/C[C@@](CO)(COC(C)=O)OC1=O` (stereo in doubt; 3), in data set [1], the Ki turned out to be 35 nM.

Turning to `CCCCCCCCCCCCC/C=C1/C[C@@](CO)(COC(C)=O)OC1=O` (stereo in doubt), the Ki in data set [1] came to 35.1 nM. Moreover, in data set [2], the logP is 5.36.

Take `O=C1CCCCCCCCCCCCCCCCCC/C=C2\CC(CO)(CO1)OC2=O` (stereo not given): the inhibition constant Ki in data set [1] was 22 nM. Further, in data set [2], the logP is 5.81.

On to `CCCCCCCCCCCCCCCCC/C=C1/CC(CO)(COC(C)=O)OC1=O` (stereo not given), for which, in data set [2], the logP is 7.11. Consider `O=C1CCCCCCCCCC/C=C2/CC(CO)(CO1)OC2=O` (stereo not given), for which, in data set [1], the Ki worked out at 52.7 nM. Also, the logP in data set [2] was found to be 1.88. On the same counts, the results for `CCCCCCCCCCCCCC(=O)OCC(CO)OC(C)=O` (stereo not given) are 1000 nM and 5.25.

In the case of `CCCCCCCCCCCCCCCCC/C=C1\CC(CO)(COC(C)=O)OC1=O` (stereo not given), in data set [1], the Ki is 28 nM. In addition, the logP in data set [2] was found to be 7.11. Take `O=C1CCCCCCCCCCCCCC/C=C2\CC(CO)(CO1)OC2=O` (stereo not given): the Ki in data set [1] amounted to 12.2 nM. This compound had a logP in data set [2] of 3.85.

For orientation: Ki means a dissociation constant, usually derived from enzyme kinetics or from competition with a known ligand. What is called logP is a log measure of how a compound divides between an organic and an aqueous phase.

Source of the values: ChEMBL document CHEMBL1138662, “Macrocyclic diacylglycerol-bis-lactones as conformationally constrained analogues of diacylglycerol-lactones. Interactions with protein kinase C” (J Med Chem, 2004).
